Among the data in ChEMBL document CHEMBL1143704, “Cyathusals A, B, and C, antioxidants from the fermented mushroom Cyathus stercoreus” (J Nat Prod, 2007) are EC50 values, retold here.

The subject of assay [1] is Radical scavenging activity. Nature of the assay: Antioxidant activity assessed as DPPH radical scavenging activity after 30 mins. Type of assay: functional. In a few lines:
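10 µL DMSO sample dilutions (DMSO alone as control) added to 190 µL of 1.5 × 10^-4 M ethanolic DPPH radical. Incubated 30 min at 25 °C, then A517 read at steady state. % scavenged = (1 − Atest/Acontrol) × 100. EC50 is the concentration scavenging 50% of the DPPH radical.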
In general terms: DPPH is a stable violet radical that fades when it is reduced.

A short description of assay [2]: Antioxidant activity assessed as ABTS radical scavenging activity after 7 mins.

What is called EC50 is the midpoint of the concentration-response curve. On to `Cc1c(C)c2c(c(C)c1O)CCC(C)(C(=O)O)O2` (configuration not stated) [TROLOX], for which the figures for the 50% effective concentration (EC50) in assay [1] and in assay [2] were 37.6 µM and 14.5 µM, respectively.
For `COc1ccc(O)c(C(C)(C)C)c1.COc1ccc(O)cc1C(C)(C)C` [BUTYLATED HYDROXYANISOLE] the same measures were 97.1 µM and 11.7 µM.
With `C/C=C/c1cc2c(c(=O)o1)-c1c(O)c(O)c(OC)c(C=O)c1C(OC(C)C)O2` (configuration not stated) [CYATHUSAL C], the EC50 in assay [1] is 26.6 µM; in assay [2], 9.1 µM.
Consider `C/C=C/c1cc2c(c(=O)o1)-c1c(O)c(O)c(OC)c(C=O)c1CO2` [CYATHUSAL A], for which the values for the half-maximal effective concentration (EC50) in assay [1] and in assay [2] were 41.6 µM and 7.86 µM, respectively.
As for `C/C=C/c1cc2c(c(=O)o1)-c1c(O)c(O)c(OC)c(C=O)c1C(O)O2` (configuration not stated) [CYATHUSAL B], the results for the EC50 in assay [1] and in assay [2] were 46 µM and 11.1 µM, respectively.
The matching figures for `C/C=C/c1cc2c(c(=O)o1)-c1c(O)c(O)c(OC)c(C=O)c1C(OC)O2` (configuration not stated) [PULVINATAL]: 28.6 µM and 8.36 µM.
